These results are taken from publication PMC2773129 (JACC. Cardiovascular imaging, 2009).

Bridges are numbered along the chain shown (N, C = ends). Roman numbers before positions name the chains, in order. Where no end group is shown, it is not given here. The star is where a group is joined. X1 = O=C(CON=Cc1ccc(F)cc1)*

Data set [1] has as its system atherosclerotic plaques, VCAM-1. Kind of data set: Ex vivo uptake of 18F-4V in excised aortas. The arrangement: species or system mouse.
Data set [2] concerns infarcted myocardium, VCAM-1. Kind of data set: 18F-4V uptake after myocardial infarction. Format: in vivo, mouse. The note with it: mice 5 days after MI, without antibody blocking.
The test system of data set [3] is VCAM-1 expression in atherosclerotic plaques. Put plainly: In vivo PET-CT imaging of aortic root. The arrangement: species or system mouse. The note with it: apoE-/- mice, PET-CT initiated 1 hour after injection, mean±SEM.
Data set [4] in a line: Biodistribution by gamma counting of harvested organs. Format: in vivo. To be noted: mouse, iv, 150 uCi, total radioactivity. In outline:
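Test compound (¹⁸F-labelled peptide, 150 μCi) injected into the tail vein of 6 wild-type mice under isoflurane anaesthesia. Mice were killed at 4 h and perfused with saline. Organs and feces were harvested and counted in a gamma counter. Counts were corrected for decay and residual injection-site activity and expressed as %ID per gram tissue, mean±SEM.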

Data set [5] concerns rejected cardiac allograft, VCAM-1. Kind of data set: 18F-4V uptake in heterotopic allograft heart transplant rejection. Format: in vivo, mouse. To be noted: day 7 after heart transplantation.

For “I: VHPKQHRGGSYKKK(X1) / II: VHPKQHRGGSYK / III: VHPKQHRGGSY / IV: VHPKQHRGGSY (amide I:12-IV:C, I:13-II:C, II:12-III:C) [^18F-4V]”, the “ex vivo %IDGT in murine atheroma” value in data set [1] (apoE-/- mice, ex vivo, mean±SEM) is given as 5.9±1.5 %IDGT. Moreover, the “uptake in the aortic root, higher in apoE-/- mice compared to wild type” value in data set [1] (excised aortas, apoE-/- vs wild-type mice, p < 0.05) is 312%. Besides, in data set [2], the “infarct activity to background ratio” value is given as 3.1. For the same substance, the “PET signal in murine atheroma (standard uptake value)” value in data set [3] was found to be 0.31±0.02 SUV. Further, the tissue uptake at 4 h came out at 1.3 ± 0.4 %ID/g in data set [4] (aorta); 1.3 ± 0.4 %ID/g in data set [4] (bone); 1.5 ± 0.5 %ID/g in data set [4] (esophagus); 1.7 ± 0.1 %ID/g in data set [4] (fat); 0.6 ± 0.2 %ID/g in data set [4] (heart); 13.2 ± 2.8 %ID/g in data set [4] (kidney). Further, the tissue uptake at 4 h in data set [4] (large intestine) is 1.4 ± 0.5 %ID/g; in data set [4] (liver), 3.7 ± 1.1 %ID/g; in data set [4] (lung), 2.2 ± 0.8 %ID/g; in data set [4] (lymph node) it was 3.7 ± 0.3 %ID/g; in data set [4] (skeletal muscle), 0.7 ± 0.3 %ID/g; in data set [4] (skin) it was 1.7 ± 0.6 %ID/g. Moreover, the tissue uptake at 4 h is 1.9 ± 0.4 %ID/g in data set [4] (small intestine); 2.1 ± 0.6 %ID/g in data set [4] (spleen); 1.7 ± 1.1 %ID/g in data set [4] (stomach); 0.9 ± 0.3 %ID/g in data set [4] (thymus); 1.5 ± 0.4 %ID/g in data set [4] (whole blood). For the same substance, in data set [4] (feces), the dose excreted at 4 h turned out to be 0.2 ± 0.1%. In addition, the “graft to background ratio after pre-injection of VCAM-1 targeted antibody” value in data set [5] (pre-injection with VCAM-1 targeted antibody) is recorded as 1.4. Further, the “graft to background ratio” value in data set [5] (without antibody blocking) is recorded as 2.4.
